Bioassay records: PubChem BioAssay, Broad Institute
Shown are actives, neighbours in structure and some others; about 3.3% of the full set was active somewhere.
DENV2 CPE rescue: inhibitors of DENV2 cytopathic effect, primary screen, cell-based, plate reader, single concentration | DENV2-infected cells, cytopathic effect rescue | actives 1.7% (n = 350,000) | CPE inhibition, % at 9.99 µM; in the data active = CPE inhibition above about 20%, passing the limit was not always enough; tested in BHK-21 cells;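 note: 0% = median of neutral control wells and 100% = median of positive control wells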
E-selectin induc: E-selectin induction in HUVECs, primary screen, imaging, HUVEC, immunofluorescence imaging, single point; actives 0.37% (n = 260,000); normalized: neutral wells 0, TNF-alpha wells 100; P16581; activation, % at 7.58 µM; AID 686992, 2013;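 active = mean E-selectin-positive cell signal at least 10% of the positive control, reached in at least 60% of replicates, without over 20% cell loss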
Target sequence (P16581 whole entry, looked up): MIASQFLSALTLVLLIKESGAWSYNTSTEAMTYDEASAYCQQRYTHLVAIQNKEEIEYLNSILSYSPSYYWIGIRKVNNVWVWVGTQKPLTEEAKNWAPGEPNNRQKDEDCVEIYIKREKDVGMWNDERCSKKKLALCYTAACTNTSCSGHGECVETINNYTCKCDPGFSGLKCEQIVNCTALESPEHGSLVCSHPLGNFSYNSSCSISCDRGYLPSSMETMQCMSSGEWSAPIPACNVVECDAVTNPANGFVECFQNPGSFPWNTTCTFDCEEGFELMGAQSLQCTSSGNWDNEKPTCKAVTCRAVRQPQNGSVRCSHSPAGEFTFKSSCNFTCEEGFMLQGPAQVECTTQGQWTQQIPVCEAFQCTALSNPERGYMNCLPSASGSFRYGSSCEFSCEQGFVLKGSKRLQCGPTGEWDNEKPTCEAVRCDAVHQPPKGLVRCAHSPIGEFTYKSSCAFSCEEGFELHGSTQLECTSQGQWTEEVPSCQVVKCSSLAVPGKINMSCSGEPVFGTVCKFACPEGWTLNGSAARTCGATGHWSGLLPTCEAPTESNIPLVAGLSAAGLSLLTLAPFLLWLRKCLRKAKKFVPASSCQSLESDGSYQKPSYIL
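Test system – human umbilical vein endothelial cells (HUVEC), E-selectin induction · Input – 3,000 HUVEC seeded per well · Buffer or medium – EGM-2, gelatin · Compound dosing – single-point compound dose · Detection – immunofluorescence imaging · Measure – percent E-selectin-positive cells · Controls – TNF-alpha high, DMSO low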
Statin myotox sup: suppressors of statin myotoxicity in C2C12 myotubes, primary screen, cell-based, single point, plate reader. C2C12 myotubes + simvastatin, ATP luminescence, 48 h; scaled: DMSO 0, geranylgeraniol control 100. actives 0.78% (n = 330,000). rescue of ATP level, % at 7.49 µM;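 active = mean ATP rescue above about 67%, or every replicate alone reaching that limit, limit read from the data, passing the limit was not always enough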;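 note: myotubes were challenged with 10 µM simvastatin during compound exposure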
FGF22 binding: binders of human FGF22 protein, primary screen, FGF22 synaptogenesis inhibitor project, biophysical, thermal shift, single point. Fibroblast growth factor 22 (Homo sapiens), Q9HCT0. recombinant FGF22 thermal shift, SYPRO orange fluorescence; percent of sucrose octasulfate shift, DMSO zero. activity (Tm shift, normalised), % at 9.99 µM. actives 1.5% (n = 340,000);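 active = mean Tm shift, scaled 0 neutral to 100 positive control, at about 1.3% or above, every replicate too, limit read from the data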
PglD DTNB: C. jejuni PglD acetyltransferase inhibitors, primary screen, biochemical, DTNB colorimetric, single point | purified PglD enzyme, DTNB colorimetric CoA detection | actives 0.098% (n = 360,000) | inhibition, % at 12.5 µM | UDP-N-acetylbacillosamine N-acetyltransferase PglD (Campylobacter jejuni); in the data active = inhibition above about 16%, passing the limit was not always enough
XiGFP reactiv: activators of inactive X chromosome reactivation, primary screen, imaging, XiGFP fibroblasts, GFP high-content imaging, set 2 | XiGFP mouse fibroblasts, % GFP-positive cells imaging, 3 d; cells co-treated with 5-aza-dC sensitizer; scaled so ellipticine positive control = 100% | activation, % at 7.58 µM | actives 0.055% (n = 360,000) | AID 743238, 2013;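 active = mean normalized replicate activation at least 10% and every replicate at or above 10%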;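 note: 0% = median of on-plate neutral control wells and 100% = ellipticine 6 µM median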
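Schedule: 3 d treatment, 15 min room-temperature fixation; system: 68-5-11 XiGFP fibroblast line; buffer or medium: DMEM plus 5-aza-dC sensitizer; control set: ellipticine 6 µM positive control; compound: one concentration, pinned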
Starred values were filed as active, the others as inactive; ? = inconclusive; · = no result shown.

SMILES | DENV2 CPE rescue | E-selectin induc | Statin myotox sup | FGF22 binding | PglD DTNB | XiGFP reactiv
CCOC(=O)C1CCN(c2nc(C)cc(C)c2C#N)CC1 | -4 | 0 | · | 0 | · | 0
COc1ccc(CCN2CC(C(=O)NCCc3cn[nH]c3)CCC2=O)cc1 (stereo not given) | 88* | -1 | · | 0 | 4 | 0
O=C([C@@H]1[C@@H](CO)[C@@H]2Cn3c(ccc(-c4ccncc4)c3=O)[C@@H]2N1CCC(F)(F)F)N1CCCCC1 | 5 | 0 | -10 | 0 | 4 | 0
CCCc1cc(=O)oc2c(C)c(OC3CCCCC3=O)ccc12 (stereo not given) | 26* | 1 | -16 | 0 | -2 | 0
COc1ccc(CN(C)C[C@@H]2OCCCC[C@H](C)Oc3ccc(NS(=O)(=O)c4ccccc4)cc3C(=O)N([C@@H](C)CO)C[C@H]2C)cc1 | -7 | 0 | · | 0 | -1 | 0
O=C(NNC(=S)Nc1ccc(F)c(Cl)c1)c1ccccc1Br | -4 | · | -16 | 2.1* | 1 | 0
COc1ccc(/C=N/N2CCN(c3ccc(Cl)cc3)CC2)cc1O | 32* | · | 8 | 0 | 6 | 0
Nc1nc2ccc(-c3nc4ccccc4o3)cc2s1 | · | · | 75* | · | 0 | ·
O=C(C[C@@H]1CC[C@@H]2[C@H](COC[C@@H](O)CN2Cc2ccc(F)cc2)O1)N1CCc2ccccc2C1 | 0 | 0 | -10 | -1 | 25* | 0
C/C(=N\Nc1cccc([N+](=O)[O-])c1)c1cc2ccccc2o1 | -4 | 7 | · | 42 | · | 0
C[C@H]1CN([C@@H](C)CO)C(=O)c2cc(/C=C/c3ccccc3)cnc2O[C@@H]1CN(C)C(=O)Nc1ccc(C(F)(F)F)cc1 | ? | 1 | -2 | 0 | 3 | 0
C[C@@H]1CN([C@@H](C)CO)C(=O)c2cccc(NC(=O)CCCCCC(=O)Nc3ccccc3N)c2O[C@H]1CN(C)S(=O)(=O)c1cn(C)cn1 | 2 | 105* | · | 0 | · | -1
COc1ccc(C2NC(Cc3ccccc3)(C(=O)O)C3C(=O)N(c4ccccc4OC)C(=O)C23)cc1 (stereo not given) | -6 | · | · | 43* | · | 0
CCC(=O)N1CC2(CCN(Cc3nccs3)CC2)c2c(n(C)c3cc(OC)ccc23)[C@H]1CO | 5 | 0 | · | 0 | · | 0
N/C(=N\OC(=O)c1ccc2ccccc2c1)c1ccccn1 | 7 | · | -20 | 45* | -2 | 0
C[C@@H]1CN([C@@H](C)CO)C(=O)c2cccc(NS(C)(=O)=O)c2O[C@@H]1CN(C)C(=O)Nc1ccc2c(c1)OCO2 | -17 | -2 | · | 0 | -25 | 0
C[C@H](CO)N1C[C@H](C)[C@@H](CN(C)S(=O)(=O)c2cccs2)Oc2c(NS(=O)(=O)c3ccc(F)cc3)cccc2C1=O | -6 | -3 | -1 | 0 | 3 | -1
CO[C@@H]1CN(C)C(=O)c2cc(NC(=O)C3CC3)ccc2OC[C@@H](C)N(CC2CCOCC2)C[C@@H]1C | -5 | 0 | 1 | 0 | 4 | 0
COc1ccc(Oc2nc(-c3ccccc3)ncc2C(=O)O)cc1 | 10 | · | -3 | 43* | · | 0
CCNC(=O)C[C@@H]1CC[C@@H]2[C@H](COC[C@@H](O)CN2C(=O)CC)O1 | -10 | 0 | 2 | 0 | 0 | 0
Cc1ccc(-n2c3c(cc(C(=O)NCC(=O)c4ccccc4)c2=O)C(=O)CCC3)cc1 | 5 | 0 | -3 | 0 | 1 | 0
Oc1ccc(Br)cc1CNc1cccc2cccnc12 | 0 | 0 | 83* | 0 | -3 | 0
COc1ccc(CNC(=O)CCS(=O)(=O)c2ccc3c(c2)NC(=O)CS3)cc1 | 35* | 1 | -1 | 0 | -5 | 0
CC=Cc1ccc2n(c1=O)C[C@H]1[C@H](CO)[C@@H](C(=O)N[C@@H](C)c3ccccc3)[C@@H]2N1Cc1ccncc1 (mixture of isomers) | 4 | 0 | -4 | 16* | 2 | 0
CO[C@@H]1CN(C)C(=O)c2ccc(NC(=O)C3CC3)cc2OC[C@H](C)N(Cc2cccc(F)c2)C[C@H]1C | · | 0 | 0 | · | 3 | 0
SMILES | DENV2 CPE rescue | E-selectin induc | Statin myotox sup | FGF22 binding | PglD DTNB | XiGFP reactiv
O=[N+]([O-])c1cccc(/C=N/Nc2nc(N3CCOCC3)nc(N3CCOCC3)n2)c1 | 11 | · | · | 44* | · | 0
O=S(=O)(Cc1cc(N2CCOCC2)nc(-c2ccccn2)n1)c1ccccc1 | 33* | · | · | 0 | · | 0
CC(C)NC(=O)Nc1ccc2c(c1)C(=O)N(C)[C@@H]1CC[C@@H](CC(=O)NCC(F)(F)F)O[C@@H]1CO2 | -1 | 105* | 5 | 0 | 5 | 0
COc1cccc(C(=O)N/N=C2/SCC(=O)N2CCc2ccc(OC)c(OC)c2)c1 | · | · | 33 | · | 1 | ·
O=C(O)CSc1ncccn1 | -3 | 0 | -4 | 0 | · | 53*
CCCCCOc1ccc(NC(=O)c2cc(SC)ccc2Cl)cc1 | · | · | · | · | -5 | 0
COC(=O)C1=C(CSCc2ccco2)NC(=O)NC1c1cc(C)ccc1C (stereo not given) | · | · | 134* | · | -1 | ·
Cc1noc(C)c1S(=O)(=O)N(C)C[C@@H]1OCCCC[C@H](C)Oc2ccc(NC(=O)C3CCCCC3)cc2C(=O)N([C@@H](C)CO)C[C@H]1C | -2 | 0 | -26 | -1 | 0 | -1
COc1cccc(N(CC(=O)Nc2cccnc2)S(C)(=O)=O)c1 | 5 | · | 9 | 43 | 0 | 0
CC(C)(C)OC(=O)N1CCC(CC2CC(c3ccccc3)=NO2)(C(=O)O)CC1 (stereo not given) | ? | 0 | 7 | 0 | -2 | 0
Nc1ncnc2c1nc(N1CCCCC1)n2[C@@H]1O[C@H](CO)[C@@H](O)[C@H]1O | · | 0 | 101* | · | -7 | 0
N#C[C@@H]1[C@H](c2ccccc2-c2ccccc2)[C@@H](CO)N1C(=O)NC1CCCCC1 | 45* | 0 | · | 0 | · | 0
O=C(c1ccccc1F)N1CC[C@@H]2[C@@H](CO)Nc3ccc(C#Cc4ccccc4F)cc3[C@@H]21 | 2 | 3 | 4 | 0 | 0 | 0
CC(C)c1ccc(NC2CCCN(C(=O)c3cccc(N4CCNC4=O)c3)C2)cc1 (stereo not given) | 29* | · | -9 | 0 | -1 | 0
COc1ccc(CN(C)C[C@@H]2Oc3c(NC(=O)c4cc(C)nn4C)cccc3C(=O)N([C@H](C)CO)C[C@H]2C)cc1 | 27* | 0 | 5 | 0 | 1 | 0
Clc1ccc2nc(C3CCCCC3)c(CC3CCCCC3)n2c1 | 38* | · | -7 | 0 | 5 | 0
